Test results from ChEMBL document CHEMBL1139374, “Multivalent scaffolds for affinity maturation of small molecule cell surface binders and their application to prostate tumor targeting” (J Med Chem, 2009).
Calls of active or inactive are those of the source. The rule behind the calls is not given here.

Experiments:
[1] = target: T1, Glutamate carboxypeptidase 2 (Homo sapiens, UniProt Q04609); test: Binding affinity to PSMA in human PC3 cells assessed as cell surface binding in Tris-buffered saline buffer; type: cell-based; conditions: for Activity: PC-3
How it was run: (§1)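 Cells washed twice in ice-cold TBS pH 7.4, then held 20 min at 4°C with 0.02 MBq 99mTc-labeled tracer, with or without test compound, in TBS, PBS or 100% calf serum. Washed three times in TBS, gamma-counted, affinity taken from curve fit; mean ± S.D.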

[2] = target: T1, Glutamate carboxypeptidase 2; test: Binding affinity to PSMA in human PC3 cells assessed as cell surface binding in phosphate-buffered saline buffer; type: cell-based
How it was run: as §1, with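 “Live-cell homologous competition; cells grown in RPMI 1640 with 10% FBS at 37°C and 5% CO2. Cells” for “Cells”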

[3] = target: T1, Glutamate carboxypeptidase 2; test: Binding affinity to PSMA in human LNCaP cells assessed as cell surface binding in phosphate-buffered saline buffer; type: cell-based
How it was run: as §1, with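 “Live-cell homologous competition; cells grown in RPMI 1640 with 10% FBS at 37°C and 5% CO2. Cells” for “Cells”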

[4] = target: T1, Glutamate carboxypeptidase 2; test: Binding affinity to PSMA in human LNCaP cells assessed as cell surface binding in Tris-buffered saline buffer; type: cell-based; how it was run: as §1
[5] = target: T1, Glutamate carboxypeptidase 2; test: Binding affinity to PSMA in human LNCaP cells assessed as cell surface binding in presence of 100% calf serum; type: cell-based
How it was run: as §1, with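 “Live-cell homologous competition; cells grown in RPMI 1640 with 10% FBS at 37°C and 5% CO2. Cells” for “Cells”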

[6] = target: T1, Glutamate carboxypeptidase 2; test: Binding affinity to PSMA in living human LNCaP cells assessed as cell surface binding at 2 uM in presence of 100% calf serum by NIR fluorescence imaging; type: cell-based
How it was run: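 Exponentially growing LNCaP cells at 75% confluence on glass coverslips, exposed to 2 μM compound in 0.2 mL 100% calf serum for 20 min at room temperature. Washed three times in serum, fixed in 2% paraformaldehyde 10 min, permeabilized with PBS-0.1% Tween-20 and mounted. Phase-contrast and NIR images taken on a four-channel NIR fluorescence microscope at identical exposure and normalization.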
Target sequence in this assay (Q04609 whole entry, looked up): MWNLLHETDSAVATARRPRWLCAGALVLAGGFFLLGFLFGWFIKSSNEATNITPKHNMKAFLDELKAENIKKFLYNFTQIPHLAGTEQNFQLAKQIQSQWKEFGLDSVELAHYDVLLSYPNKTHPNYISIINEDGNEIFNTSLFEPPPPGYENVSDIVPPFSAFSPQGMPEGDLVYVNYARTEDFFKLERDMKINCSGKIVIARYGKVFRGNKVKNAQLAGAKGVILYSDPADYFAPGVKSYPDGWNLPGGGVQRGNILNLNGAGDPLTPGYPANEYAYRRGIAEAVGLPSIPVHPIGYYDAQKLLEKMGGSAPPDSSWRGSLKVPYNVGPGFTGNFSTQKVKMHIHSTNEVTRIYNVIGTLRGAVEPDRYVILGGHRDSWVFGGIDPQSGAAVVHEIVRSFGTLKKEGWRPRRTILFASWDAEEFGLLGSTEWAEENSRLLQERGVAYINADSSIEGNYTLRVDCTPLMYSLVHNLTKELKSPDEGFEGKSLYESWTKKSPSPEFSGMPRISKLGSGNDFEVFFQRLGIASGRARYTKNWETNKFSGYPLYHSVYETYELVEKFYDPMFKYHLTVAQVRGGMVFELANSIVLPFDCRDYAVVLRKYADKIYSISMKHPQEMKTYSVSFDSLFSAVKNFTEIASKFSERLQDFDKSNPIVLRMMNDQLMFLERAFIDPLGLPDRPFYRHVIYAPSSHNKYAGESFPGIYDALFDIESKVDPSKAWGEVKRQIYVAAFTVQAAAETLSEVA

[7] = target: T1, Glutamate carboxypeptidase 2; test: Binding affinity to PSMA in human PC3 cells assessed as cell surface binding in presence of 100% calf serum; type: cell-based, PC-3
How it was run: as §1, with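 “Live-cell homologous competition; cells grown in RPMI 1640 with 10% FBS at 37°C and 5% CO2. Cells” for “Cells”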
Target sequence in this assay (Q04609 whole entry): as the sequence (Q04609 whole entry, looked up) above

Structure (SMILES)	Activity [1]	Activity [4]	Kd [3]	Kd [4]	Activity [5]	also measured
NC12CC3(CCC(=O)O)CC(CCC(=O)O)(C1)CC(CCC(=O)O)(C2)C3	inactive	inactive	–	–	–	Activity ([2]; PC-3): inactive; Activity [3]: inactive
CC(C)(C)OC(=O)NCCCCCC(=O)NC12CC3(CCC(=O)N[C@@H](CCP(=O)(O)CC(CCC(=O)O)C(=O)O)C(=O)O)CC(CCC(=O)N[C@@H](CCP(=O)(O)CC(CCC(=O)O)C(=O)O)C(=O)O)(CC(CCC(=O)N[C@@H](CCP(=O)(O)CC(CCC(=O)O)C(=O)O)C(=O)O)(C3)C1)C2 (stereo partly specified)	–	–	500 pM	400 pM	–	Kd [5]: 700 pM
CC1(C)C(/C=C/C2=C(Oc3ccc(S(=O)(=O)[O-])cc3)C(=C/C=C3\N(CCCCS(=O)(=O)O)c4ccccc4C3(C)C)/CCC2)=[N+](CCCCCC(=O)NC23CC4(CCC(=O)O)CC(CCC(=O)O)(CC(CCC(=O)O)(C4)C2)C3)c2ccccc21	inactive	inactive	–	–	–	–
CC1(C)C(C=CC2=C(Oc3ccc(S(=O)(=O)O)cc3)/C(=C/C=C3/N(CCCCCC(=O)N[C@@H](CCP(=O)(O)CC(CCC(=O)O)C(=O)O)C(=O)O)c4ccc(S(=O)(=O)[O-])cc4C3(C)C)CCC2)=[N+](CCCCS(=O)(=O)O)c2ccc(S(=O)(=O)O)cc21 (stereo partly specified)	–	–	–	3600 pM	–	–
CC1(C)C(/C=C/C2=C(Oc3ccc(S(=O)(=O)O)cc3)C(=C/C=C3/N(CCCCS(=O)(=O)O)c4ccc(S(=O)(=O)O)cc4C3(C)C)/CCC2)=[N+](CCCCCC(=O)NCCCCCC(=O)NC23CC4(CCC=O)CC(CCC=O)(CC(CCC(=O)N[C@@H](CCP(=O)(O)CC(CCC(=O)O)C(=O)O)C(=O)O)(C4)C2)C3)c2ccc(S(=O)(=O)[O-])cc21 (stereo partly specified)	–	–	–	–	inactive	Activity [3]: inactive
CC1(C)C(/C=C/C2=C(Oc3ccc(S(=O)(=O)[O-])cc3)C(=C/C=C3/N(CCCCS(=O)(=O)O)c4ccccc4C3(C)C)/CCC2)=[N+](CCCCCC(=O)O)c2ccccc21	inactive	inactive	–	–	–	Activity [6]: 100%
CC1(C)C(/C=C/C2=C(Oc3ccc(S(=O)(=O)O)cc3)C(=C/C=C3/N(CCCCS(=O)(=O)O)c4ccc(S(=O)(=O)O)cc4C3(C)C)/CCC2)=[N+](CCCCCC(=O)NCCCCCC(=O)NC23CC4(CCC(=O)N[C@@H](CCP(=O)(O)CC(CCC(=O)O)C(=O)O)C(=O)O)CC(CCC(=O)N[C@@H](CCP(=O)(O)CC(CCC(=O)O)C(=O)O)C(=O)O)(CC(CCC(=O)N[C@@H](CCP(=O)(O)CC(CCC(=O)O)C(=O)O)C(=O)O)(C4)C2)C3)c2ccc(S(=O)(=O)[O-])cc21 (stereo partly specified)	–	–	500 pM	500 pM	0.4 nM	–
CC1(C)C(/C=C/C2=C(Oc3ccc(S(=O)(=O)O)cc3)C(=C/C=C3/N(CCCCS(=O)(=O)O)c4ccc(S(=O)(=O)O)cc4C3(C)C)/CCC2)=[N+](CCCCCC(=O)N[C@@H](CCP(=O)(O)CC(CCC(=O)O)C(=O)O)C(=O)O)c2ccc(S(=O)(=O)[O-])cc21 (stereo partly specified)	–	–	–	–	inactive	Activity [3]: inactive
CC1(C)C(/C=C/C2=C(Oc3ccc(S(=O)(=O)O)cc3)C(=C/C=C3/N(CCCCS(=O)(=O)O)c4ccc(S(=O)(=O)O)cc4C3(C)C)/CCC2)=[N+](CCCCCC(=O)O)c2ccc(S(=O)(=O)[O-])cc21	inactive	inactive	–	–	–	–
CC1(C)C(/C=C/C2=C(Oc3ccc(S(=O)(=O)O)cc3)C(=C/C=C3/N(CCCCS(=O)(=O)O)c4ccc(S(=O)(=O)[O-])cc4C3(C)C)/CCC2)=[N+](CCCCCC(=O)NCCCCCC(=O)NC23CC4(CCC=O)CC(CCC=O)(CC(CCC(=O)N[C@@H](CCP(=O)(O)CC(CCC(=O)O)C(=O)O)C(=O)O)(C4)C2)C3)c2ccc(S(=O)(=O)O)cc21 (stereo partly specified)	–	–	–	5400 pM	–	–
N[C@@H](CCP(=O)(O)CC(CCC(=O)O)C(=O)O)C(=O)O (stereo partly specified)	–	–	–	10500 pM	inactive	Activity [3]: inactive
CC1(C)C(/C=C/C2=C(Oc3ccc(S(=O)(=O)O)cc3)C(=C/C=C3/N(CCCCS(=O)(=O)O)c4ccc(S(=O)(=O)O)cc4C3(C)C)/CCC2)=[N+](CCCCCC(=O)NCCCCCC(=O)NC23CC4(CCC(=O)O)CC(CCC(=O)O)(CC(CCC(=O)O)(C4)C2)C3)c2ccc(S(=O)(=O)[O-])cc21	inactive	inactive	–	–	–	–
CC1(C)C(/C=C/C2=C(Oc3ccc(S(=O)(=O)[O-])cc3)C(=C/C=C3/Nc4ccccc4C3(C)C)/CCC2)=[N+](CCCCCC(=O)NC23CC4(CCC(=O)N[C@@H](CCP(=O)(O)CC(CCC(=O)O)C(=O)O)C(=O)O)CC(CCC(=O)N[C@@H](CCP(=O)(O)CC(CCC(=O)O)C(=O)O)C(=O)O)(CC(CCC(=O)N[C@@H](CCP(=O)(O)CC(CCC(=O)O)C(=O)O)C(=O)O)(C4)C2)C3)c2ccccc21 (stereo partly specified)	–	–	300 pM	200 pM	–	Activity [6]: 100%; Kd [5]: 300 pM
CC(C)(C)OC(=O)NC12CC3(CCC(=O)N[C@@H](CCP(=O)(O)CC(CCC(=O)O)C(=O)O)C(=O)O)CC(CCC(=O)N[C@@H](CCP(=O)(O)CC(CCC(=O)O)C(=O)O)C(=O)O)(CC(CCC(=O)N[C@@H](CCP(=O)(O)CC(CCC(=O)O)C(=O)O)C(=O)O)(C3)C1)C2 (stereo partly specified)	–	–	800 pM	600 pM	0.9 nM	Kd [1]: 200 pM; Kd [2]: 300 pM; Kd [7]: 600 pM
CC1(C)C(/C=C/C2=C(Oc3ccc(S(=O)(=O)O)cc3)C(=C/C=C3/N(CCCCS(=O)(=O)O)c4ccc(S(=O)(=O)[O-])cc4C3(C)C)/CCC2)=[N+](CCCCCC(=O)NCCCCCC(=O)NC23CC4(CCC=O)CC(CCC(=O)N[C@@H](CCP(=O)(O)CC(CCC(=O)O)C(=O)O)C(=O)O)(CC(CCC(=O)N[C@@H](CCP(=O)(O)CC(CCC(=O)O)C(=O)O)C(=O)O)(C4)C2)C3)c2ccc(S(=O)(=O)O)cc21 (stereo partly specified)	–	–	1900 pM	1300 pM	–	Kd [5]: 1700 pM
